Results of several laboratories.
Lines come from different studies, so protocols differ.
Effect on: cell growth or viability

COc1ccc(-c2ccc(-c3ccc(C(=N)N)nc3)s2)cc1  GI50 (SF-268; SRB): 1.76 µM
CNC(=O)c1ccccc1Sc1ccc2c(/C=C/c3ccccn3)n[nH]c2c1  GI50 (BaF3; ATP luminescence; 72 h): 1.31 µM
O=C(N/N=C/c1c(O)ccc2ccccc12)c1cc(-c2ccc3ccccc3c2)n[nH]1  IC50 (WM-115; MTS; 72 h): 1.8 µM
O=C1Nc2ccccc2C1=NNc1nnc2n1N=C(c1ccccc1)CS2  inhibition (SF-268; SRB; 10 µM): 31%
Nc1n[nH]c2cc(I)ccc12  GI50 (BaF3; CCK-8): > 10 µM
CC(C)(C)n1ncc2c(Nc3ccc(OC(F)(F)F)cc3)ncnc21  EC50 (BaF3; ATP luminescence): > 10 µM
COc1cccc(Oc2ccccc2NC(=O)CNC(=O)c2cccc3ccccc23)c1  GI50 (SF-268; SRB; 48 h): 0.55 µM
CNC(=O)c1cc(Oc2ccc(NC(=O)Nc3ccc(Cl)c(C(F)(F)F)c3)c(F)c2)ccn1  GI50 (BaF3; ATP luminescence; 72 h): 1.81 µM
Oc1ccc(Nc2nc(-c3ccc(Cl)cc3)cs2)cc1  IC50 (WM-115; MTS; 48 h): 23.8 µM
COc1cc(-c2ccc(-c3ccc(C(=N)N)nc3)s2)cc(OC)c1OC  GI50 (SF-268; SRB): 14.6 µM
COc1ccnc(COc2ccc(NC(=O)Nc3cccc(C(F)(F)F)c3)cc2)c1OC  IC50 (L02; MTT; 72 h): > 100 µM
CNC(=O)c1ccccc1Sc1ccc2c(N)n[nH]c2c1  GI50 (BaF3; CCK-8): 7.9 µM
COc1ccccc1S(=O)(=O)Nc1ccc2c(c1)CN(C)C(=O)N2  GI50 (NALM-6; ATP luminescence): 8 µM
COc1ccc(NC(=O)Nc2ccc(OCc3nccc(OCC(F)(F)F)c3C)cc2)cc1  IC50 (L02; MTT; 72 h): > 100 µM
C=CC(=O)N1CCC[C@@H](n2nc(-c3ccc(Oc4ccccc4)cc3)c3c(N)ncnc32)C1  GI50 (NALM-6; ATP luminescence; 72 h): 2.8 µM
COc1cc(N2CCC(N3CCN(C)CC3)CC2)ccc1Nc1ncc(Cl)c(Nc2ccccc2P(C)(C)=O)n1  GI50 (BaF3; 72 h): 2.1 µM
COc1ccc(NC(=O)Nc2ccc(OCc3ncc(C)c(OC)c3C)cc2)cc1  IC50 (L02; MTT; 72 h): > 100 µM
